The source made the active and inactive calls. The calls are words filed in the database; no cut-off is given here.
Legend:
HUVEC = assay: Induction of apoptosis in human HUVEC cells assessed as early apoptotic cells at 1 uM incubated for 48 hrs by Annexin-V-FITC/propidium iodide staining-based flow cytometric analysis (reference value: 3.63%); assay type: functional
[1] = Intrinsic clearance in human liver microsomes; assay type: ADME, Microsome; conditions: read-out: CLH
MKN-74 [2] = assay: Induction of apoptosis in human MKN74 cells assessed as viable cells at 1 uM incubated for 72 hrs by Annexin-V-FITC/propidium iodide staining-based flow cytometric analysis (reference value: 76.84%); assay type: functional; conditions: MKN-74, 72 h, read-out: Activity
HT-29 [3] = assay: Inhibition of receptor tyrosine kinase in human HT-29 cells assessed as reduction in AKT phosphorylation at Ser473 residue after 24 hrs by Western blotting analysis; assay type: cell-based
How it was run: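 Cells cultured overnight, then treated with compound at different concentrations for 24 h. About 1×10⁶ cells harvested and immunoblotted for p-AKT (Ser473), AKT, p-ERK (Thr202/Tyr204), ERK, with GAPDH as loading control. Detection by chemiluminescence and gel imaging. Blots shown are representative of several experiments.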

[4] = Inhibition of GST-tagged human recombinant VEGFR3 cytoplasmic domain (800 to 1297 residues) Q890H/V1128L/H1146R mutant expressed in baculovirus expression system using FAM-labeled peptide and ATP as substrate preincubated for 10 mins followed by substrate addition measured after 1 hr by mobility shift assay
HEK-293T = assay: Induction of apoptosis in human HEK293T cells by Annexin-V-FITC/propidium iodide staining-based flow cytometric analysis; assay type: cell-based
[5] = Half life in human liver microsomes; assay type: ADME, Microsome
HT-29 [6] = assay: Induction of apoptosis in human HT-29 cells assessed as early apoptotic cells at 3 uM incubated for 72 hrs by Annexin-V-FITC/propidium iodide staining-based flow cytometric analysis (reference value: 3.18%); assay type: functional
[7] = target: Tyrosine-protein kinase Lyn (Homo sapiens, UniProt P07948); assay: Inhibition of LYN (unknown origin) using FAM-labeled peptide and ATP as substrate preincubated for 10 mins followed by substrate addition measured after 1 hr by mobility shift assay
Tyrosine-protein kinase Lyn, sequence (P07948 whole entry): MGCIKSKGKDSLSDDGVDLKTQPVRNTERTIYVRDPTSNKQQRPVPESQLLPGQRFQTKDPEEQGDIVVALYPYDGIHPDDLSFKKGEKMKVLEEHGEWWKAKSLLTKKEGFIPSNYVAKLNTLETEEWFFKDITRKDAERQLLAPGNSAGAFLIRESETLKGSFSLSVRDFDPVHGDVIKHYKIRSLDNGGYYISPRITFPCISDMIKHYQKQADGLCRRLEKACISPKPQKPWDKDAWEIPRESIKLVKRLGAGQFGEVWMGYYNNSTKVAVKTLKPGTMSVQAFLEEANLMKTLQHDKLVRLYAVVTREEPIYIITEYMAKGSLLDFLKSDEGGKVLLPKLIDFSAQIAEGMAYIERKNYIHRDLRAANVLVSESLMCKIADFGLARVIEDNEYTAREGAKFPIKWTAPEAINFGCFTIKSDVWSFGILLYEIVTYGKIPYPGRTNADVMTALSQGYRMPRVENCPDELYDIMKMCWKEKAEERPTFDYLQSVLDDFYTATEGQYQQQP

MKN-74 [8] = assay: Induction of apoptosis in human MKN74 cells assessed as necrotic cells at 0.3 uM incubated for 72 hrs by Annexin-V-FITC/propidium iodide staining-based flow cytometric analysis (reference value: 6.29%); assay type: functional
[9] = target: Fibroblast growth factor receptor 1 (Homo sapiens, UniProt P11362); assay: Inhibition of N-terminal GST fused human recombinant FGFR1 cytoplasmic domain (398 to 822 (end) residues) expressed in baculovirus expression system using FAM-labeled peptide and ATP as substrate preincubated for 10 mins followed by substrate addition measured after 1 hr by mobility shift assay
Fibroblast growth factor receptor 1, sequence (P11362 whole entry, the tested form may be a part): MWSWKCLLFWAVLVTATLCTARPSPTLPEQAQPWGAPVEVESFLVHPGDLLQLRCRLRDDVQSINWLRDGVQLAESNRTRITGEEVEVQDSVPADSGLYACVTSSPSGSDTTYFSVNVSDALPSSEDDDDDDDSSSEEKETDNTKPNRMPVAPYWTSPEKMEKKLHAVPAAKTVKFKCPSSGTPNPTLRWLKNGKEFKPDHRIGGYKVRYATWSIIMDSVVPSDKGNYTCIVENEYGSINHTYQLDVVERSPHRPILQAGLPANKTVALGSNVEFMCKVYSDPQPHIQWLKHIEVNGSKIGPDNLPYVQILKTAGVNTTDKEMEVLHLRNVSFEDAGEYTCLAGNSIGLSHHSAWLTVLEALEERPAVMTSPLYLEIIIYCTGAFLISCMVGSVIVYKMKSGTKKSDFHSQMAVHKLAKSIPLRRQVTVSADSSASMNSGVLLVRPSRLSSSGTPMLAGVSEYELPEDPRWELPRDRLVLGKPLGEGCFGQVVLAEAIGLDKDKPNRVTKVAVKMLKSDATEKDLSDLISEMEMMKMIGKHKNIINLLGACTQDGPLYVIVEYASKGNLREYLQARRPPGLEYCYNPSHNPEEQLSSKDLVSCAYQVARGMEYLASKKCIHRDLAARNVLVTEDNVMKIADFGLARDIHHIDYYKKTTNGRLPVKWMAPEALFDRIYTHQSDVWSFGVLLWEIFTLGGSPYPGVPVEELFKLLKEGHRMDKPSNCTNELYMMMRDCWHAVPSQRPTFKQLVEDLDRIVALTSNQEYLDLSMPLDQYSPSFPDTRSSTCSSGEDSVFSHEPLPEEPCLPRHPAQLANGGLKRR

HT-29 [10] = assay: Inhibition of colony formation in human HT-29 cells at 1 uM measured after 14 days by crystal violet staining-based assay; assay type: functional, cell-based
How it was run: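 HT-29 cells exposed to compound for 14 days and colonies counted. Read-out is colony formation rate relative to vehicle, given as mean ± SEM. Significance versus the vehicle group was tested by unpaired two-tailed Student's t-test.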

HepG2 = assay: Induction of apoptosis in human HepG2 cells incubated for 72 hrs by Annexin-V-FITC/propidium iodide staining-based flow cytometric analysis; assay type: functional, cell-based
[11] = target: Mast/stem cell growth factor receptor Kit (Homo sapiens, UniProt P10721); assay: Inhibition of c-Kit (unknown origin) using FAM-labeled peptide and ATP as substrate preincubated for 10 mins followed by substrate addition measured after 1 hr by mobility shift assay
Mast/stem cell growth factor receptor Kit, sequence (P10721 whole entry): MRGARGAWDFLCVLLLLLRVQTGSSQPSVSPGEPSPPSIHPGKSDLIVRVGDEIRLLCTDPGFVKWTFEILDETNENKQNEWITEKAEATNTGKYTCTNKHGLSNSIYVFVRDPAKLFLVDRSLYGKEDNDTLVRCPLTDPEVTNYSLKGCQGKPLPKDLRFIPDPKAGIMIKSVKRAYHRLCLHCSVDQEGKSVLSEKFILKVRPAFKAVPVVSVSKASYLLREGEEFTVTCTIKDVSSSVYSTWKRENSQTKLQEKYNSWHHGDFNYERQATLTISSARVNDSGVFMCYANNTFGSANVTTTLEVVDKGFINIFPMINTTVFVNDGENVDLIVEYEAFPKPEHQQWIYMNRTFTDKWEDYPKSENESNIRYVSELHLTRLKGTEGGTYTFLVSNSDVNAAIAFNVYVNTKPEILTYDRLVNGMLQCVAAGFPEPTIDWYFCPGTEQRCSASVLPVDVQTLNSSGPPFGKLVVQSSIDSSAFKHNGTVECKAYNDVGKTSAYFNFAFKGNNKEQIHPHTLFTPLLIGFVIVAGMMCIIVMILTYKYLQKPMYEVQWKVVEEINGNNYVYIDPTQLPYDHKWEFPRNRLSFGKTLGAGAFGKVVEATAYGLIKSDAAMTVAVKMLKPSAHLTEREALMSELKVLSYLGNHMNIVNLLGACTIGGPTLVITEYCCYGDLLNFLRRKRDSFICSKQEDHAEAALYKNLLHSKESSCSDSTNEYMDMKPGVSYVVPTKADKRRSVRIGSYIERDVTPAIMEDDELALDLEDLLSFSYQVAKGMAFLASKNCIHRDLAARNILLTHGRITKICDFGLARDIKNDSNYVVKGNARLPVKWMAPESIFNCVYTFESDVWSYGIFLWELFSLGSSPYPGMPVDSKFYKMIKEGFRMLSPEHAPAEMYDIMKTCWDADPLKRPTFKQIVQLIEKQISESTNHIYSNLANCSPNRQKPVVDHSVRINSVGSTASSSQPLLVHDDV

MKN-74 [12] = assay: Induction of apoptosis in human MKN74 cells assessed as viable cells at 3 uM incubated for 72 hrs by Annexin-V-FITC/propidium iodide staining-based flow cytometric analysis (reference value: 76.84%); assay type: functional; conditions: MKN-74, 72 h, read-out: Activity
[13] = target: Serine/threonine-protein kinase B-raf (Homo sapiens, UniProt P15056); assay: Inhibition of B-Raf (unknown origin) using FAM-labeled peptide and ATP as substrate preincubated for 10 mins followed by substrate addition measured after 1 hr by mobility shift assay
Serine/threonine-protein kinase B-raf, sequence (P15056 whole entry): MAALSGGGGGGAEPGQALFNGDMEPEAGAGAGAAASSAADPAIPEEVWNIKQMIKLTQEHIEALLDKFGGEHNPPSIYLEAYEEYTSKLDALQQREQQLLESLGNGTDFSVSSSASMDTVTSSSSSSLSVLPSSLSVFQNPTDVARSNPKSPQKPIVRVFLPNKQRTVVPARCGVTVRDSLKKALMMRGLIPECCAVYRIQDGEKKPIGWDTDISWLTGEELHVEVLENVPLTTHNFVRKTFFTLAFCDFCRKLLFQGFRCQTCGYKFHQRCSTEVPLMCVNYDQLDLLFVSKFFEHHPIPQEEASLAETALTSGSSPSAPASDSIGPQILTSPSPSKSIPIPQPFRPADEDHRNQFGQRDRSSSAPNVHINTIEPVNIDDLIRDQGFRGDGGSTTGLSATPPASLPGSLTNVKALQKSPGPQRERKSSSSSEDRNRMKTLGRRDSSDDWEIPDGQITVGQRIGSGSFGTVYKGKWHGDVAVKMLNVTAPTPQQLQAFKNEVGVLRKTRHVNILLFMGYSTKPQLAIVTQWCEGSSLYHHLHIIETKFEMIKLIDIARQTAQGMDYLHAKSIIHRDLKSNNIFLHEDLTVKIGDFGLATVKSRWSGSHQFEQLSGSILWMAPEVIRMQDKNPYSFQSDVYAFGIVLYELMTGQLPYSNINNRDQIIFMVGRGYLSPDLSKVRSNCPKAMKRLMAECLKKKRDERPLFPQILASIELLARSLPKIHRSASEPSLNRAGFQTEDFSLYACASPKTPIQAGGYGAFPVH

## COC(=O)c1ccc2c(c1)NC(=O)/C2=C(\Nc1ccc(-n2c(C)ccc2CN2CCN(C)CC2)cc1)c1ccccc1
HUVEC
  Activity: 3.58%
[1]
  CLint scaled: 82 mL/min/kg
MKN-74 [2]
  viability at 1 µM: 62.9%
HT-29 [3]
  inhibition: Dose-dependent effect
[4]
  IC50: 6.3 nM
HEK-293T
  Activity: Non-Toxic
[5]
  half-life: 21.2 min
HT-29 [6]
  Activity: 0.54%
[7]
  IC50: 16 nM
MKN-74 [8]
  Activity: 6.48%
[9]
  IC50: 23 nM
HT-29 [10]
  inhibition: Active
HepG2
  Activity: Dose-dependent effect
[11]
  IC50: 17 nM
MKN-74 [12]
  viability at 3 µM: 8.53%
[13]
  IC50: > 1000 nM

From ChEMBL document CHEMBL4622841, “Structural modifications of indolinones bearing a pyrrole moiety and discovery of a multi-kinase inhibitor with potent antitumor activity” (Bioorg Med Chem, 2020)
